# Compound activity (PubChem)
# Only some compounds are listed: those with a hit (about 2.3% of all), similar ones and a draw of the others.
# TRPC4 act – activators of mouse TRPC4 channel, primary screen, Fluo4 calcium, HEK293 TRPC4beta/mu-opioid cells. hit rate 0.49% among 310,000. Fluo4 calcium fluorescence; stronger effect = higher value. B-score at 10 µM. AID 2237, 2010;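 active = B-score above 5 SD of library B-scores, and initial fluorescence ratio not above library mean plus 5 SD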;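 note: positive B-score marks a calcium rise read as TRPC4 activation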
# Target sequence (Q9QUQ5 whole entry, looked up): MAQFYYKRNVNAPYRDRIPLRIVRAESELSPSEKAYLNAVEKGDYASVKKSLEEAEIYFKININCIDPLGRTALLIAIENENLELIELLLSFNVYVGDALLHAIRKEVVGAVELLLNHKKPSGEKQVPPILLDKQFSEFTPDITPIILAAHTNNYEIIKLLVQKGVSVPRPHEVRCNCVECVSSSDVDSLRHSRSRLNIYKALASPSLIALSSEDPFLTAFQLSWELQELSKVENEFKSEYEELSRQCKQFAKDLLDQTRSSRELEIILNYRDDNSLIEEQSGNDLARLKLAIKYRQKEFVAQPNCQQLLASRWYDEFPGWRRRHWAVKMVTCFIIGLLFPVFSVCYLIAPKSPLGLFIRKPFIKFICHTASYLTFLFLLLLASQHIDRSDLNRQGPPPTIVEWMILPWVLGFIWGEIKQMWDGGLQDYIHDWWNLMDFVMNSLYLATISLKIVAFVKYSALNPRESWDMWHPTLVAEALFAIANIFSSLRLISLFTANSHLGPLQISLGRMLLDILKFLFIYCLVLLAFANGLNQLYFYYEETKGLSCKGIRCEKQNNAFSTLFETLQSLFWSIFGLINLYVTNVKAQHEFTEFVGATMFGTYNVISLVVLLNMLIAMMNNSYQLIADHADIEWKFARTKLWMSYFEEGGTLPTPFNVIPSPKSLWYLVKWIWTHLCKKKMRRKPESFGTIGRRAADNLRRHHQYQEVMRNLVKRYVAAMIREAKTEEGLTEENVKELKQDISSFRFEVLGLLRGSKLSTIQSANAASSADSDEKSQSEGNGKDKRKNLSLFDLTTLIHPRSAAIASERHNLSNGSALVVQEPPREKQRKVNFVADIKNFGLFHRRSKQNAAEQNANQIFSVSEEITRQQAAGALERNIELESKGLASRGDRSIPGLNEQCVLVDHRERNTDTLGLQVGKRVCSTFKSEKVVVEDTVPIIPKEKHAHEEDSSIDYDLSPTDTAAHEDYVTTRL
#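 Incubation: 45 min room-temperature Fluo4 loading, 110 s read / System: HEK293 cells stably co-expressing mouse TRPC4beta and mu-opioid receptor / Signal: Fluo4 fluorescence, kinetic / Control set: buffer (low) and maximal DAMGO (high) / Measure: integrated baseline-normalised fluorescence ratio, converted to per-well B score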
# TRPC4 inh – inhibitors of mouse TRPC4 channel, primary screen, Fluo4 calcium, HEK293 TRPC4beta/mu-opioid cells | Short transient receptor potential channel 4 (Mus musculus), Q9QUQ5 | DAMGO-evoked Fluo4 calcium flux; stronger effect = lower value | B-score at 10 µM | hit rate 0.39% among 300,000;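 active = B-score over 3 SD under the library average, no early fluorescence shift, positive overall ratio signal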
#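 Test system – stable TRPC4beta/mu-opioid receptor HEK293 cells · Probe or stimulus – DAMGO, a submaximal dose followed by a maximal one · Dosing – one concentration per compound · Signal – Fluo4 calcium fluorescence by kinetic imaging, 5 s 1 Hz baseline · Evaluation – per-well B score of integrated baseline-normalized Fluo4 ratio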
# TRPC4 PAM – positive allosteric modulators of TRPC4, primary screen, cell-based, mouse TRPC4beta, HEK293 mu-opioid, Fluo-4 calcium | Short transient receptor potential channel 4 (Mus musculus), Q9QUQ5 | DAMGO EC20, Fluo-4 Ca2+ flux; stronger effect = higher value | B-score at 10 µM | hit rate 0.42% among 310,000;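 active = B-score of calcium response area above 5 SD of library B-scores, with initial fluorescence ratio within 5 SD of library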
# TRPC6 inh – mouse TRPC6 channel inhibitors, primary screen, cell-based, HEK293, membrane potential dye | hit rate 1.1% among 310,000 | B-score at 10 µM | ACh-evoked depolarization; stronger effect = lower value | AID 2553, 2010;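 active = B-score under library mean minus 3 SD, initial fluorescence not abnormally high, positive integrated signal ratio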;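 note: B-score derived from integrated fluorescence ratio over the kinetic read; more negative B-score means stronger inhibition of depolarization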
# TRPC6 act – mouse TRPC6 channel activators, primary screen, cell-based, HEK293, membrane potential dye; B-score at 10 µM; Short transient receptor potential channel 6 (Mus musculus), Q61143; hit rate 0.13% among 310,000; HEK293-TRPC6 membrane potential dye fluorescence; stronger effect = higher value;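 active = B-score of the integrated fluorescence ratio above library mean plus 3 SD, and starting fluorescence ratio within library mean plus 5 SD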;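 note: higher score means more depolarization so channel activation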
# TRPC4 sel inh 2 – mouse TRPC4 off-target activity of TRPC6 inhibitors, second screen. hit rate 42% among 920. shares compounds with TRPC6 inh. HEK293 TRPC4/MOR, membrane potential dye fluorescence; channel activated by saturating DAMGO dose. inhibition, % at 10 µM. AID 2776;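 active = compounds whose fluorescence signal differed from control wells by over 3 SD, either direction, in both duplicate plates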
# TRPC4 spec – mouse TRPC4 modulation by TRPC6 hits, confirmation, selectivity assay for TRPC6 inhibitor project, cell-based, HEK293 TRPC4/mu-opioid, membrane potential dye; shares compounds with TRPC6 inh; membrane potential fluorescence; activity change, negative = inhibition, % at 10 µM; hit rate 61% among 920; AID 2777, 2010;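 active = rise or fall in signal beyond 3 SD of buffer-only wells in both replicate plates, either sign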;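 note: integrated kinetic ratio of fluorescence range over baseline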
# HEK293 MPD ctr 2-1 – nonspecific membrane potential effects, parental HEK293, confirmation, counter-screen for TRPC6 inhibitor project, cell-based, second counter screen; signal change vs control, % at 10 µM; AID 2779, 2010; parental HEK293 membrane potential dye fluorescence; maximal acetylcholine challenge after compound addition; hit rate 31% among 920; shares compounds with TRPC6 inh;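 active = membrane potential signal moving either way by over 3 SD of the maximum-effect control, in both duplicate plates, meaning non-specific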
# HEK293 MPD ctr-1 – membrane potential modulation in parental HEK293, confirmation, counter-screen for TRPC6 inhibitor project, cell-based; shares compounds with TRPC6 inh; parental HEK293 membrane potential dye fluorescence; membrane potential signal change, % at 10 µM; hit rate 60% among 920; AID 2780, 2010;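 active = membrane potential signal shifting up or down by more than 3 SD of buffer-only wells, on both duplicate plates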
# HEK293 MPD ctr-2 – parental HEK293 membrane potential modulation, confirmation, counter-screen for TRPC6 modulator project, cell-based; hit rate 51% among 2,400; shares compounds with TRPC6 inh; AID 488924, 2010; membrane potential signal change, % at 10 µM; membrane potential dye fluorescence;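 active = membrane potential signal moves up or down beyond 5 SD from buffer-only wells, on both duplicate plates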
# HEK293 MPD ctr 2-2 – second check of TRPC6 modulator effects in parental HEK293 cells; membrane potential dye fluorescence; after compound, maximal acetylcholine stimulation; inhibition, % at 10 µM; shares compounds with TRPC6 inh; AID 488926; hit rate 14% among 2,400;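 active = membrane potential signal drops by more than 5 SD from the mean control signal, in both duplicate plates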
# TRPC4 ctr mod – TRPC4 modulation by TRPC6 hit compounds, confirmation, selectivity assay for TRPC6 modulator project, cell-based, HEK293 TRPC4/mu-opioid, membrane potential dye, mouse | shares compounds with TRPC6 inh | membrane potential fluorescence | percent change from control (negative = decrease, positive = increase), % at 10 µM | hit rate 69% among 2,400 | AID 488927, 2010;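 active = membrane potential signal moved up or down beyond 5 SD of buffer control wells, in both duplicate plates, actives on both sides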
# TRPC4 ctr inh 2 – second check of whether TRPC6 modulators also affect mouse TRPC4. shares compounds with TRPC6 inh. HEK293 TRPC4/mu-opioid, membrane potential dye fluorescence; stimulated with maximal-effect DAMGO. inhibition, % at 10 µM. hit rate 55% among 2,400;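 active = drop in membrane potential signal beyond 5 SD of the control wells in both duplicate plates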;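 note: TRPC4 counter screen for TRPC6 hits run under conditions tuned for TRPC6 not TRPC4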
# TRPC6 block conf – mouse TRPC6 channel inhibitors, confirmation, HEK293 cells, membrane potential dye, duplicate | shares compounds with TRPC6 inh | ACh-evoked depolarization | inhibition, % at 10 µM | hit rate 43% among 3,300;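 active = fluorescence ratio falls more than 5 SD below the full-stimulation control mean, in both duplicate runs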;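 note: integrated fluorescence ratio of peak minus minimum over baseline after agonist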
# TRPC6 act confirm – mouse TRPC6 channel activators, confirmation, HEK293 cells, membrane potential dye, duplicate. shares compounds with TRPC6 inh. HEK293-TRPC6 membrane potential dye fluorescence, FDSS. activation, % at 10 µM. hit rate 11% among 2,800;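 active = ratio signal rise beyond 5 SD above unstimulated control wells' mean, seen in both duplicate runs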
# Hits are given with their value; 0 = inactive; - = no result given.
SMILES,TRPC4 act,TRPC4 inh,TRPC4 PAM,TRPC6 inh,TRPC6 act,HEK293 MPD ctr-2,HEK293 MPD ctr 2-2,TRPC4 ctr mod,TRPC4 ctr inh 2,TRPC6 block conf,TRPC6 act confirm,others
O=C1S/C(=C/c2ccc(N3CCOCC3)o2)C(=O)N1Cc1c(F)cccc1Cl,0,0,0,0,16.8,0,0,100.0%,0,0,0,
CCOC(=O)C1=c2s/c(=C\c3cccnc3)c(=O)n2C(N)=C(C(=O)OC)C1c1cccnc1 (stereo unspecified),0,0,0,-5.1,0,0,0,0,0,0,0,
CCOC(=O)C1(CCOc2ccccc2)CCN(Cc2ccccc2O)CC1,0,0,0,0,0,-,-,-,-,-,-,
NC(=O)NC(=O)C(Nc1ccc2c(c1)CCC2)c1ccccc1 (stereo unspecified),0,0,0,-7.2,0,-,-,-,-,0,0,TRPC4 sel inh 2=0;TRPC4 spec=0;HEK293 MPD ctr 2-1=0;HEK293 MPD ctr-1=0
CC1CCCCN1C(=O)COC(=O)c1cccc(NS(=O)(=O)c2ccccc2)c1 (stereo unspecified),0,0,0,0,0,-,-,-,-,-,-,
O=[N+]([O-])c1cccc(-c2cc3cccc[n+]3cc2-c2cccc([N+](=O)[O-])c2)c1,0,0,0,-10,0,-395%,0,-74%,70%,56%,0,
CCOC(=O)c1c(S(=O)(=O)NCC2CCN(Cc3cccc(F)c3)CC2)c(C)n(C)c1C,0,0,0,0,0,-,-,-,-,-,-,
Cc1c(C(=O)N2CCCCC2)c(S(=O)(=O)NCc2ccc(Cl)cc2)c(C)n1C,0,0,0,0,0,-,-,-,-,-,-,
CSc1ccc(C(=O)C2CCCN(Cc3ccc(N4CCNC4=O)cc3)C2)cc1 (stereo unspecified),0,0,0,-5.78,0,0,0,0,87.5%,55.0%,0,
Cc1ccc(NC(=O)[C@@H](CC(C)C)NC(=O)[C@@H]2Cc3ccccc3CN2)cc1,0,0,0,-5.09,0,0,0,0,46.5%,65.5%,0,
OCC[C@H]1C[C@@H](O)[C@H](O)[C@@]2(CCCCO2)O1,0,0,0,-7.4,0,-,-,-,-,0,0,TRPC4 sel inh 2=0;TRPC4 spec=0;HEK293 MPD ctr 2-1=0;HEK293 MPD ctr-1=0
COc1ccc(CNC(=O)c2cc3c(=O)n4cccc(C)c4nc3n(CC3CCCO3)c2=N)cc1 (stereo unspecified),0,0,0,0,0,-,-,-,-,-,-,
Cc1cc(C)nc(/N=C(\N)Nc2ccc(C)c([N+](=O)[O-])c2)n1,0,0,0,-5.39,0,0,0,-19.0%,35.5%,0,0,
O=C(N=C1SC2CS(=O)(=O)CC2N1Cc1ccc(Cl)cc1)C1CC1 (stereo unspecified),0,0,0,0,0,-,-,-,-,-,-,
Cc1ccccc1C1=NC(C(F)(F)F)(C(F)(F)F)c2c(n(C)c(=O)n(C)c2=O)N1,0,0,0,0,0,-,-,-,-,-,-,
CN1CCc2c(c3ccccc3n2Cc2ccccc2)C1,0,0,0,-5.4,0,141%,0,18%,64%,0,-,
CC(OC(=O)c1ccc(OCC2CCCO2)cc1)C(=O)N(C)Cc1ccccc1 (stereo unspecified),0,0,0,0,0,-,-,-,-,-,-,
CN1CCCc2cc(C=O)ccc21,0,0,0,-7.91,0,-,-,-,-,0,0,TRPC4 sel inh 2=0;TRPC4 spec=-8.7%;HEK293 MPD ctr 2-1=0;HEK293 MPD ctr-1=0
O=C(c1cccc(S(=O)(=O)Nc2ccccc2F)c1)N1CCN(c2ccccc2F)CC1,0,0,0,-6.45,0,0,0,0,0,64.0%,-,
CCOC(=O)C1NC(=O)CC1c1ccccc1 (stereo unspecified),0,0,0,0,0,-,-,-,-,-,-,
CC(C)(C)NC(=O)C(c1ccccc1)N(C(=O)CNC(=O)c1cccs1)c1cccnc1 (stereo unspecified),0,0,0,0,0,-,-,-,-,-,-,
Nc1ccc(-c2cc3ccccc3oc2=O)cc1,0,0,0,0,0,-,-,-,-,-,-,
Cc1cccn2c(=O)c3cc(C(=O)NC(C)C)c(=N)n(Cc4ccncc4)c3nc12,0,0,0,-7.6,0,-,-,-,-,76%,0,TRPC4 sel inh 2=72%;TRPC4 spec=-19%;HEK293 MPD ctr 2-1=-16%;HEK293 MPD ctr-1=-304%
Cc1ccc(SCc2cc(=O)n3ccsc3n2)c(C)c1,0,0,0,0,0,-,-,-,-,-,-,
O=C(NCc1ccc2c(c1)OCO2)c1ccc2c(c1)N(Cc1c(F)cccc1Cl)C(=O)CS2,0,0,0,0,0,-,-,-,-,-,-,
COc1cc(Nc2nc3ccccc3nc2NS(=O)(=O)c2ccc([N+](=O)[O-])cc2)cc(OC)c1OC,0,0,0,-6.41,0,-116.5%,0,-26.5%,50.5%,48.5%,0,
CN1C(=O)/C(=C\c2ccc(N(C)C)cc2)OC1=S,0,0,0,0,19,322%,0,74%,0,0,123%,
